# Screening data: PubChem, several laboratories
# UCH37 DUB inh – inhibitors of human deubiquitinating enzyme UCH37. AID 588478. 0.33% of 330,000 active. purified proteasome/UCH37, Ub-AMC cleavage fluorescence. Q9Y5K5. inhibition, % (no concentration beside the values);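 active means mean inhibition over replicate wells above about 20%, limit read from the data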;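 further: 0% = compound-free wells with enzyme and 100% = wells lacking proteasome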
# Target sequence (Q9Y5K5 whole entry, looked up): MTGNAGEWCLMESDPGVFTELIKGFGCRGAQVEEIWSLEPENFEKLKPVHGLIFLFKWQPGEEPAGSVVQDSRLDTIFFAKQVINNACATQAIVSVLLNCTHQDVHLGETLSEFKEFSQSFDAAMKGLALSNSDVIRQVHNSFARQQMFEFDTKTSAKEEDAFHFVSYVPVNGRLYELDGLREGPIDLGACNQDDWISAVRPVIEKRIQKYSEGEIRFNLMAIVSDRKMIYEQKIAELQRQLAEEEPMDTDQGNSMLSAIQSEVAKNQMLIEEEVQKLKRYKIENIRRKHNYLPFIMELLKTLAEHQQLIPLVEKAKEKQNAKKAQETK
#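 Assay system: Proteasome-bound UCH37. Buffer or medium: pH 7.4 Tris-HCl (50 mM) with ovalbumin, ATP-MgCl2, DTT. Incubation: 30 min preincubation with enzyme, 25 min cleavage at room temperature. Measured by: fluorescence, ex 355 nm, em 460 nm. Read-out basis: percent inhibition. Control set: wells without proteasome as full block, compound-free enzyme plus substrate as uninhibited.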
# aDG glyco up – alpha-DG glycosylation activation. Pro5-aDG cells, alpha-DG glycosylation AlphaScreen (IIH6); 0% Pro5, 100% B10-LARGE cell signal. activation, % at 10 µM. 0.22% of 360,000 active. AID 624168;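 active means activation of at least 8% versus controls, or a plate z-score of at least 8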;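 further: Pro5 are CHO cells carrying HIG-tagged alpha-DG that lacks glycosylation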
# HKDC1 inhibitor – HKDC1 (human) hexokinase inhibition; inhibition, % at 20 µM; recombinant HKDC1, G6PDH/diaphorase resazurin coupled fluorescence; Q2TB90; 0.16% of 340,000 active;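 active means inhibition above about 35% when tested at 20 µM, limit read from the data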;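 further: plate controls were DMSO wells with enzyme for no effect and DMSO wells lacking enzyme for full effect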
#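 test system = in-house recombinant HK5 (HKDC1) enzyme | amount = HKDC1 at 5 µg/mL | control set = DMSO-enzyme wells negative, buffer-substituted wells positive | compound = one dose of 20 µM, 1% DMSO | schedule = reaction time 90 min, room temperature, protected from light | technique = resorufin fluorescence at 613 nm | reagent = glucose with 1 mM ATP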
# H9c2 protect – protects H9c2 cardiomyocytes from peroxide injury; H2O2 injury protection, ATPLite, 2 h; protection from H2O2 cell death, % at 20 µM; 0.63% of 360,000 active;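 active means compounds giving at least 50% protection of heart cells from peroxide-induced death in the single-dose screen, raw or plate-pattern-corrected value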;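 further: 0% = DMSO wells with peroxide and 100% = DMSO wells without peroxide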
# B2AR ag – human beta-2 adrenergic receptor agonism by FAP. P07550. Am2.2-beta2AR cells, FAP receptor internalization, flow cytometry. response, % (test concentration not listed). 0.43% of 340,000 active. AID 504454;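 active means response above a set limit, near 3 SD of response in nonfluorescent compounds, cut at about 42% in these data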
# Target sequence (P07550 whole entry, looked up): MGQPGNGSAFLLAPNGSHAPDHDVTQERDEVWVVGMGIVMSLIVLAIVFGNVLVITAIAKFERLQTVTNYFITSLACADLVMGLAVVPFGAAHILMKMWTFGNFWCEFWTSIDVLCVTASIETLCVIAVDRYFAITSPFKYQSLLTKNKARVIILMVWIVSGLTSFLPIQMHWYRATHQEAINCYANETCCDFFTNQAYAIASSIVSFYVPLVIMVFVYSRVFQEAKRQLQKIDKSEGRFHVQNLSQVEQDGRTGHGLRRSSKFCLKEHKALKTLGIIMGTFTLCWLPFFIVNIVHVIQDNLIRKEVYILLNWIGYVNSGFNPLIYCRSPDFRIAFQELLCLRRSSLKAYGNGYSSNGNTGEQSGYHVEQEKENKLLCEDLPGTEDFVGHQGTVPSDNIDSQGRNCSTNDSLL
# PfG6PD inh – PfG6PD (Plasmodium falciparum) enzyme inhibition. PfGluPho enzyme, NADPH resazurin-diaphorase fluorescence. inhibition, % at 20 µM. 0.78% of 350,000 active;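 active means inhibition reaching at least a set limit at 20 µM in the primary screen, cut at about 59% in these data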;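 further: 0% = DMSO wells with substrate and 100% = DMSO wells lacking glucose-6-phosphate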
# UCH37 reconfirm – UCH37 Ub-AMC cleavage inhibition, confirmed. shares compounds with UCH37 DUB inh. Proteasome-bound UCH37, Ub-AMC cleavage fluorescence. inhibition, % at 20 µM. 27% of 480 active;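 active means average inhibition over replicates above about 50%, so the earlier screening hit is confirmed, limit read from the data; inactive means the rest, counted as false positives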;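 further: based on cleavage rate fitted by regression over a 30 min kinetic read; 0% = proteasome plus Ub-AMC and 100% = Ub-AMC without proteasome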
# An asterisk follows results filed as active; / = no result shown; ! = a repeat was not active. A selection: hits, their analogues and other compounds. The true share with any hit is near 2.1%.
SMILES,UCH37 DUB inh,aDG glyco up,HKDC1 inhibitor,H9c2 protect,B2AR ag,PfG6PD inh,UCH37 reconfirm
COc1ccc(Sc2ccccc2CN(C)C)cc1OC,0.7,0.0,0.1,-1.9,3.7,7.8,/
O=C(O)Cn1cnc2c(=S)nc[nH]c21,/,0.3,-5.0,0.1,-1.4,19.2,/
CC(C)NC(=O)/C(C#N)=C\c1ccc(N(C)C)o1,37.0*,0.1,19.7,7.6,-7.1,-9.2,35.8
Cc1ccsc1C=NNC(=O)CNC(=O)c1c(F)cccc1Cl,5.7,/,/,/,/,/,/
CCOC(=O)N1CCN(c2nc3ccc(C(=O)c4ccccc4)cc3n3cnnc23)CC1,-2.2,0.0,1.9,10.3,6.2,26.8,/
O=C(NN=Cc1cc2ccccc2nc1Cl)[C@H]1C[C@@H]1c1ccccc1,-4.0,/,/,/,/,/,/
COC(=O)c1ccc(-c2ccc(C(c3c(C)[nH][nH]c3=O)c3c(C)[nH][nH]c3=O)o2)cc1,44.9*,0.1,6.5,-12.4,26.2,35.1,67.2*
CCc1ccc(N2C(=O)C3ON(c4ccccc4)C(c4ccco4)C3C2=O)cc1 (stereo not drawn),2.4,-0.3,0.6,0.7,4.9,4.2,/
CC(=O)NN=C(C)C1COc2ccccc2O1 (stereo not drawn),1.6,/,/,/,/,/,/
COc1cccc(C(=O)Oc2ccc(C=NNC(=O)c3ccncc3)cc2OC)c1,-13.0,/,/,/,/,/,/
Cc1nn(CC(=O)N2CCC(N3CCCCC3)CC2)c(=O)c2c1sc1ccccc12,2.0,-0.4,-7.9,7.8,-2.8,-25.3,/
CC(=NNC(=O)c1ccc2c(c1)OCO2)c1ccc(NC(=O)C(F)(F)F)cc1,7.3,/,/,/,/,/,/
CCCCCCCCCCCCCCCC[n+]1ccc(C(N)=O)cc1,68.0*,1.9,17.0,-10.6,14.8,8.3,71.2*
CCOc1cc(C(c2c(C)[nH][nH]c2=O)c2c(C)[nH][nH]c2=O)ccc1O,57.8*,0.1,-1.5,4.0,9.7,20.8,39.8
CCC(=O)N(C1=C(NC(C)C)C(=O)c2ccccc2C1=O)C(C)C,46.4*,0.9,14.2,-5.0,4.8,17.9,21.7
CC1=Nc2ncnn2C(c2ccccc2)C1=NO (stereo not drawn),3.9,/,/,/,/,/,/
COc1ccc(C(=O)Nc2cccc(C(C)=NNC(=O)c3ccc([N+](=O)[O-])c(C)c3)c2)cc1OC,5.6,/,/,/,/,/,/
CCOC(=O)CC1=NN(c2ccccc2)C(=O)/C1=C\c1ccc(OC)cc1OC,35.5*,0.0,-5.1,-6.3,6.5,-2.4,-2.7
Cc1ccc(C(C(=O)NC2CCCC2)N(Cc2ccc3c(c2)OCO3)C(=O)Cc2cccs2)cc1 (stereo not drawn),36.2*,0.3,9.1,20.0,-0.1,2.9,-12.7
COc1ccc(NC(=O)c2ccc(Br)o2)cc1,40.5*,0.0,-6.8,-10.5,1.5,19.9,1.7
C=C(C)C1CCC(C)=C1CC(C)(C)C=Nn1cnnc1 (stereo not drawn),42.0*,/,/,/,/,/,58.2*
O=[N+]([O-])c1cc([N+](=O)[O-])c2oc(-c3ccccc3)c(Br)c2c1O,26.7*,-0.3,14.4,-16.7,3.6,-17.1,71.0*
CCCCCc1ccc(OCCC[n+]2ccccc2)c(CCCCC)c1,29.8*,0.0,2.4,-15.4,12.6,18.1,36.1
COc1ccc(/C=N/Nc2nc(C)cc(-c3ccccc3)n2)c(OC)c1,/,0.5,-11.3,3.9,0.2,-0.1,/
NC(=O)CC(NC(=O)Cc1ccc(Br)cc1)c1ccc(NCCOc2ccccc2)c([N+](=O)[O-])c1 (stereo not drawn),35.5*,-0.2,-1.6,-3.5,-6.3,-5.4,15.3
SMILES,UCH37 DUB inh,aDG glyco up,HKDC1 inhibitor,H9c2 protect,B2AR ag,PfG6PD inh,UCH37 reconfirm
CCOC(=O)c1cnc2ccc(OCC)cc2c1NCc1cccnc1,-30.5,-0.1,6.3,-5.9,-25.1,23.9,/
O=C1N=C(N2CCCC2C(=O)O)S/C1=C\c1ccco1 (stereo not drawn),43.2*,-0.1,-5.9,0.8,4.5,-0.5,12.6
CNC(=S)NN=Cc1cn(CCOc2ccc(OC)cc2)c2ccccc12,2.3,/,/,/,/,/,/
CC(=O)NNc1nc(-c2ccc(NC(C)=O)cc2)cs1,37.0*,-0.4,-10.1,-3.6,-1.4,5.7,-21.9
O=C1NNC(c2ccccc2)=N/C1=C\c1ccccc1Cl,33.9*,0.0,11.1,-2.1,0.9,-5.3,74.0*
O=C(O)c1ccccc1O,1.0,-0.1,-2.6,-7.8,4.7,-1.9,/
COc1ccc(C(C)=NNC(=O)CNC(=O)/C=C\c2ccccc2OC)c(OC)c1,-13.4,/,/,/,/,/,/
Cc1[nH][nH]c(=O)c1C(c1ccc(-c2cccc(C(=O)O)c2)o1)c1c(C)[nH][nH]c1=O,44.3*,-0.3,-2.2,-9.8,-0.5,19.1,70.8*
Cc1ccc([C@@H]2[C@@H]3C(=O)N(C)C(=O)[C@@H]3[C@]3(C)C(=O)N(Cc4ccccn4)CC(=O)N23)o1,2.6,0.3,8.5,1.0,-8.0,14.8,/
CC(C)n1cc(/C=C/c2cc[n+](C)cc2)c2ccccc21,27.7*,0.0,2.8,-16.0,-34.4,1.6,19.4
COc1ccc(C(=O)Oc2cc(C=NNS(=O)(=O)c3ccccc3)ccc2OC)cc1,2.0,/,/,/,/,/,/
Cc1[nH][nH]c(=O)c1C(c1ccc(-c2cccc(Cl)c2)o1)c1c(C)[nH][nH]c1=O,80.5*,0.2,5.3,-8.3,11.2,50.0,84.0*
CC(=O)N(c1ccc2oc(=O)sc2c1)S(=O)(=O)c1ccc(C(=O)O)cc1,0.8,0.1,-15.3,-0.8,3.2,18.7,/
CN1C2CCC1/C(=C\c1ccc(F)cc1)C(=O)/C2=C/c1ccc(F)cc1,1.0,-0.4,0.5,-2.0,0.9,4.5,/
CCCCCCCCCCCCCCCC[n+]1cccc(C(=O)N(CC)CC)c1,58.2*!,0.9,0.4,-25.1,15.3,3.6,65.8*
CCN(CC)c1ccc(/C=C(/C#N)C(=O)NC(C)C)o1,29.0*,0.4,5.1,-3.3,6.8,5.1,28.3
COc1cc(C(=O)Nc2cccc(C)n2)ccc1OCC(=O)N1CCOCC1,1.0,0.2,-2.6,12.0,-4.2,-9.6,/
CCCCOC(=O)c1ccc(NC(=O)Nc2ccc(OC)c(OC)c2)cc1,38.0*,0.2,2.2,6.6,2.7,8.6,-15.6
COc1cc(C=Nn2cnnc2-n2nc(C)cc2C)cc([N+](=O)[O-])c1O,29.2*,/,/,/,/,/,25.5
O=C(O)CN1C(=O)/C(=C\c2ccccc2OCc2ccc(Cl)cc2Cl)SC1=S,26.2*,-0.1,11.9,4.3,-0.2,-34.8,54.2*
O=S(=O)(O)c1cc(O)c(N=Nc2ccc(O)cc2O)c2ccccc12,30.7*,-0.1,6.2,-9.5,3.4,8.0,50.8*
CCOc1cc(/C=N\NC(=O)c2ccc(NC(=O)C(C)(C)C)cc2)ccc1OC(=O)c1ccc(C)cc1,/,-0.2,-9.9,-10.8,1.6,0.3,/
CCCCCc1ccc(OCCOCCn2c[n+](C)c3ccccc32)c(CCCCC)c1,33.3*,1.9,3.4,-16.9,8.7,4.0,57.0*
